According to ChEMBL document CHEMBL3779820, “Discovery of a Novel Inhibitor of Histone Lysine-Specific Demethylase 1A (KDM1A/LSD1) as Orally Active Antitumor Agent” (J Med Chem, 2016):
The source made the active and inactive calls. The calls are words filed in the database; no cut-off is given here.

Assays:
[1] = target: Lysine-specific histone demethylase 1A (Homo sapiens) (UniProt O60341); test: Inhibition of KDM1A in human NB4 cells assessed as increase in CD11b mRNA expression at biochemical IC50 measured after 24 hrs by RT-PCR analysis relative to control; type: cell-based; details: NB-4
[2] = target: Lysine-specific histone demethylase 1A (Homo sapiens) (UniProt O60341); test: Inhibition of KDM1A in human NB4 cells assessed as increase in GFI1B mRNA expression at biochemical IC50 measured after 24 hrs by RT-PCR analysis relative to control; type: cell-based; details: NB-4
LSD1/CoREST complex = LSD1/CoREST complex (Homo sapiens, UniProt O60341); test: Inhibition of human recombinant KDM1A/CoREST expressed in Escherichia coli using mono-methylated H3-K4 peptide as substrate assessed as H2O2 release preincubated for 15 mins followed by substrate addition measured for 12 mins by fluorescence-based microplate reader analysis
Summary of the method: (§1)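 Human recombinant KDM1A/CoREST, KDM1B, MAO A and MAO B used as enzyme sources; compounds incubated with the enzyme and results expressed as IC50.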

THP-1 [3] = test: Induction of differentiation of human THP1 cells assessed assessed as alteration in morphology of colonies after 13 days by May Grunwald-Giemsa staining based assay; type: functional, cell-based
Summary of the method: (§2)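 THP-1 cells cultured 13 days in semisolid methylcellulose with compound at 0.5 µM; colony morphology imaged, and cells recovered at end of culture examined as May Grunwald-Giemsa-stained cytospin preparations.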

[4] = target: T1, Amine oxidase [flavin-containing] A (Homo sapiens, UniProt P21397); test: Inhibition of human recombinant MAOA expressed in Pichia pastoris preincubated for 15 mins measured after 30 mins by bioluminescent-coupled assay; summary of the method: as §1
T1 sequence (P21397 whole entry): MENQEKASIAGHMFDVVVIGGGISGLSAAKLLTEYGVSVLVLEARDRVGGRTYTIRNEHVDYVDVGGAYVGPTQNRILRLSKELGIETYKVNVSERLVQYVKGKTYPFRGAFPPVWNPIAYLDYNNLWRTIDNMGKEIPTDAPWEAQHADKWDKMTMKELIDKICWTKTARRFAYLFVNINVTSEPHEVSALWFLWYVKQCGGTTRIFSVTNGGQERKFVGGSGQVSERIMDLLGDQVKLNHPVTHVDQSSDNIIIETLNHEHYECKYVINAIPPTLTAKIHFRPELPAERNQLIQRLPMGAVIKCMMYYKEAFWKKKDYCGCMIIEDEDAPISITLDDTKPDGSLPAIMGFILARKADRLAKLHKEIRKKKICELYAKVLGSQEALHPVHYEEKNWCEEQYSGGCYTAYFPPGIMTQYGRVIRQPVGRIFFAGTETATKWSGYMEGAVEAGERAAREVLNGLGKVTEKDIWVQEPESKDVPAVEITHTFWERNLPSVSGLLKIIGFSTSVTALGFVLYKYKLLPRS

[5] = target: T2, Lysine-specific histone demethylase 2 (Homo sapiens, UniProt Q8NB78); test: Inhibition of KDM1B (unknown origin)
T2 sequence (Q8NB78 whole entry): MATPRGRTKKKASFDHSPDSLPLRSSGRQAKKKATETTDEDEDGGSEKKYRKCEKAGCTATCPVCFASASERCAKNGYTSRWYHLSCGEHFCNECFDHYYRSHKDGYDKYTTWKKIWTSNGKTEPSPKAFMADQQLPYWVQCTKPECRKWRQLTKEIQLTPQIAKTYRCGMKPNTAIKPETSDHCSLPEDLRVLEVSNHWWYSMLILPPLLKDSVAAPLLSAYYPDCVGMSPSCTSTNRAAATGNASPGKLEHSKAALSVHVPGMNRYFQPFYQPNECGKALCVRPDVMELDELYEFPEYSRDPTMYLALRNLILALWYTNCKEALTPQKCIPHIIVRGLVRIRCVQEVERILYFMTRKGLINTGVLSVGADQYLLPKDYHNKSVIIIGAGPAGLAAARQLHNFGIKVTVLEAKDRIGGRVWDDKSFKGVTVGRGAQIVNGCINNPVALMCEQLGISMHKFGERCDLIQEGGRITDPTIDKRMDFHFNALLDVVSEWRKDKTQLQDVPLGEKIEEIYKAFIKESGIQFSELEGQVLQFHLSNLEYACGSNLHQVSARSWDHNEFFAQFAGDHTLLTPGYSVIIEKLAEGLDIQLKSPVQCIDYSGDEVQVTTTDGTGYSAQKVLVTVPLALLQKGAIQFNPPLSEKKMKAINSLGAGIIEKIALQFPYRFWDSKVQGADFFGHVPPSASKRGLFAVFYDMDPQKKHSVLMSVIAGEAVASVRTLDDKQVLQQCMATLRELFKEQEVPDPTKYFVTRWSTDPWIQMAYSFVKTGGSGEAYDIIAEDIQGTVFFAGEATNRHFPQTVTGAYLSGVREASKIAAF

[6] = Anticlonogenic activity against human THP1 cells assessed as inhibition of colony formation of cells at 0.5 uM measured after 13 days relative to control; type: functional; details: THP-1, […]
Summary of the method: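 THP-1 cells (RPMI, 10% FBS, 2 mM L-glutamine, 37°C, 5% CO2) plated at 250 cells/plate in enriched methylcellulose medium with compound at 0.5 µM for 13 days.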

THP-1 [7] = test: Induction of differentiation of human THP1 cells after 13 days by cytospin assay; type: functional, cell-based; summary of the method: as §2
[8] = Anticlonogenic activity against 129sv mouse APL blast cells assessed as inhibition of colony formation of cells at 0.25 uM measured after 7 days relative to control; type: functional; details: 168 h
[9] = Antitumor activity against 129SvEv mouse APL blast cells implanted in nonirradiated 129SvEv mouse assessed as increase in survival of leukemic mouse at 0.0125 mg/kg, ip administered for 5 days per week for 2 weeks by Kaplan-Meier plot analysis relative to vehicle control; type: functional
Summary of the method: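 One million leukemic blasts from 129SvEv mice given iv to non-irradiated syngeneic recipients; groups of at least 6 mice randomized. Dosing began once blasts appeared in peripheral blood (about day 10). Drug dissolved in 40% PEG 400 in 5% glucose and given ip. Survival compared with the vehicle group by Kaplan–Meier analysis.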

Homo sapiens = species: Homo sapiens; test: Selectivity ratio of IC50 for human recombinant MAOA expressed in Pichia pastoris to IC50 for human recombinant KDM1A/CoREST expressed in Escherichia coli
[10] = target: T3, Amine oxidase [flavin-containing] B (Homo sapiens, UniProt P27338); test: Inhibition of human recombinant MAOB expressed in Pichia pastoris preincubated for 15 mins measured after 30 mins by bioluminescent-coupled assay; summary of the method: as §1
T3 sequence (P27338 whole entry): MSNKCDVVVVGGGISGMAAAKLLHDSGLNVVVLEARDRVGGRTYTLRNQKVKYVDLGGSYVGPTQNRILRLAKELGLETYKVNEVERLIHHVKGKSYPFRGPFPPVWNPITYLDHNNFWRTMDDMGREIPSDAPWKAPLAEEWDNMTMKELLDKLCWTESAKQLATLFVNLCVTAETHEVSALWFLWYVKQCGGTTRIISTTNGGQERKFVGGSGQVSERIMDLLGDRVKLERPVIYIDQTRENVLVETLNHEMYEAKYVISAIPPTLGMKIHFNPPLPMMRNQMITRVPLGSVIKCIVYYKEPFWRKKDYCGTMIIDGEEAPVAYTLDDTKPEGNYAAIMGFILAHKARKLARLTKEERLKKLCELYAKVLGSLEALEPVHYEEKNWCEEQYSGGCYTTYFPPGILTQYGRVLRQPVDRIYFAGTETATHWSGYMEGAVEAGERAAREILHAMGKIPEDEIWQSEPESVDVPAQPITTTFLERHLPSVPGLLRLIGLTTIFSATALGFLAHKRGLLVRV

[11] = Tmax in CD1 mouse at 15 mg/kg, po administered as single dose; type: ADME, organism-based; details: in vivo
Summary of the method: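 Single dose to CD1 mice: 5 mg/kg iv in 5% glucose with 10% tween 80, or 15 mg/kg orally in 5% glucose with 40% PEG. Plasma parameters derived from concentration–time profiles.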

In the case of CN1CCN(c2ccc(C(=O)Nc3ccc([C@@H]4C[C@H]4N)cc3)cc2)CC1 [listing 1 of 2 here], the fold change (FC) [1] is reported as 3.9 and the fold change (FC) [2] is reported as 4.2.
For CN1CCN(c2ccc(C(=O)Nc3ccc([C@@H]4C[C@H]4N)cc3)cc2)CC1 [listing 2 of 2 here], the IC50 (LSD1/CoREST complex) was 84 nM.
For N[C@H]1CC[C@H](N[C@@H]2C[C@H]2c2ccccc2)CC1, the Activity (THP-1 [3]) was “Active”, the IC50 [4] was 48400 nM and the IC50 [5] was 43400 nM. The fold change (FC) [1] was 5.1, the inhibition at 0.5 µM [6] was 58% and the Activity (THP-1 [7]) was “Active”. It also gave an inhibition at 0.25 µM [8] of 84%, a fold change (FC) [2] of 7 and an Activity [9] of 14%.
N[C@@H]1C[C@H]1c1ccc(NC(=O)c2ccc(N3CCCCC3)c(NC(=O)OCc3ccccc3)c2)cc1 (relative stereo) gave an IC50 (LSD1/CoREST complex) of 308 nM.
CN1CCN(c2ccc(C(=O)Nc3ccc([C@@H]4C[C@H]4N)cc3)cc2)CC1 (racemic) gave a fold change (FC) [1] of 3.2 and a fold change (FC) [2] of 4.9.
CN1CCN(c2ccc(C(=O)Nc3ccc([C@@H]4C[C@H]4N)cc3)cc2NC(=O)OCc2ccccc2)CC1 (relative stereo) showed a Ratio IC50 (Homo sapiens) greater than 10, an IC50 [10] greater than 100000 nM and an IC50 [4] of 1000 nM. The IC50 [5] was 4300 nM, the fold change (FC) [1] was 3 and the inhibition at 0.25 µM [8] was 57%. The fold change (FC) [2] was 4.5.
In the case of N[C@@H]1C[C@H]1c1ccc(NC(=O)c2ccc(N3CCOC3=O)cc2)cc1 (racemic), the IC50 [10] is reported as 1600 nM, the IC50 [4] is reported as 29.7 nM and the IC50 (LSD1/CoREST complex) is reported as 33.5 nM.
CN1CCN(c2ccc(C(=O)Nc3ccc([C@H]4C[C@@H]4N)cc3)cc2)CC1 gave an IC50 (LSD1/CoREST complex) of 230 nM, a fold change (FC) [1] of 3.1 and a fold change (FC) [2] of 3.
In the case of CN1CCN(c2ccc(C(=O)Nc3ccc([C@@H]4C[C@H]4N)cc3)cc2)CC1.Cl.Cl (racemic), the Tmax [11] is reported as 12 h and the IC50 (LSD1/CoREST complex) is reported as 189 nM.
